Source: ChEMBL document CHEMBL6071188, “Synthesis and In Vivo Profiling of Desymmetrized Antimalarial Trioxolanes with Diverse Carbamate Side Chains” (ACS Med Chem Lett, 2024)
Converted amounts (≈) assume the structure as drawn.

Key:
[1] = Metabolic stability in human liver microsomes assessed as intrinsic clearance; format: ADME, Microsome; details: for microsomal intrinsic clearance: microsomes; for microsomal CLint: liver microsomes, read-out: CLH
[2] = Solubility of the compound in PBS buffer at pH 7.4; format: physicochemical
Plasmodium berghei [3] = assay: Antiplasmodial activity against Plasmodium berghei infected in female Swiss Webster mouse model assessed as survival at 10 mg/kg, po administered once daily for 2 days and measured upto 30 days; format: functional; details: time 30 day
Method in brief: (§1)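 Female Swiss Webster mice (~20 g) infected ip with 10^6 P. berghei-infected erythrocytes from a donor mouse. Dosing by oral gavage once daily for 1–2 days starting 1 h post-inoculation, in 10% DMSO/50% PEG400/40% of 20% HP-β-CD in water. Five mice per arm. Daily Giemsa smears from day 7, counting infected cells per 1000 erythrocytes. Body weight tracked. Euthanasia at >50% parasitemia or >15% weight loss. Followed to day 30; cure means no parasitemia at day 30. Survival reported as the day of the longest-surviving mouse.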

[4] = Toxicity in female Swiss Webster mouse infected with Plasmodium berghei assessed as drug tolerance at 20 mg/kg, […]; format: organism-based; details: in vivo, po
Plasmodium berghei [5] = assay: Antiplasmodial activity against Plasmodium berghei infected in female Swiss Webster mouse model assessed as survival at 20 mg/kg, po administered once daily for 1 day
[6] = Toxicity in female Swiss Webster mouse infected with Plasmodium berghei assessed as drug tolerance at 10 mg/kg, po administered once daily for 2 days and measured upto 30 days; format: organism-based; details: in vivo, 720 h, time 30 day; method in brief: as §1

| Structure (SMILES) | microsomal intrinsic clearance [1] [µL/min/mg] | solubility kinetic [2] [µM] | Survival (Plasmodium berghei [3]) [days] | Activity [4] | Survival (Plasmodium berghei [5]) [days] | Activity [6] | microsomal CLint [1] [µL/min/mg] |
| --- | --- | --- | --- | --- | --- | --- | --- |
| N[C@@H]1CCN(C(=O)O[C@H]2CCC[C@@]3(C2)OOC2(O3)C3CC4CC(C3)CC2C4)C1 (stereo partly drawn) | 58.7 | – | – | – | – | – | – |
| CC(C)C1(O)CN(C(=O)O[C@H]2CCC[C@@]3(C2)OOC2(O3)C3CC4CC(C3)CC2C4)C1 (stereo partly drawn) | 657 | 15.1 (≈ 6.37 µg/mL) | – | – | – | – | – |
| CS(=N)(=O)C1CN(C(=O)O[C@H]2CCC[C@@]3(C2)OOC2(O3)C3CC4CC(C3)CC2C4)C1 (stereo partly drawn) | 431 | 142 (≈ 62.6 µg/mL) | – | – | – | – | – |
| C[S+]([O-])C1CN(C(=O)O[C@H]2CCC[C@@]3(C2)OOC2(O3)C3CC4CC(C3)CC2C4)C1 (stereo partly drawn) | 750 | 184 (≈ 78.3 µg/mL) | – | – | – | – | – |
| CCC1(O)CN(C(=O)O[C@@H]2CCC[C@]3(C2)OOC2(O3)C3CC4CC(C3)CC2C4)C1 (stereo partly drawn) | 480 | 58.7 (≈ 23.9 µg/mL) | – | – | – | – | – |
| NC1(CNC(=O)O[C@H]2CCC[C@@]3(C2)OOC2(O3)C3CC4CC(C3)CC2C4)CCC1 (stereo partly drawn) | 24.9 | 162 (≈ 65.9 µg/mL) | 13 | – | – | – | – |
| NC1CN(C(=O)O[C@H]2CCC[C@@]3(C2)OOC2(O3)C3CC4CC(C3)CC2C4)C1 (stereo partly drawn) | < 11.6 | 101 (≈ 38.2 µg/mL) | – | Non-Toxic | 5 | – | – |
| CS(=O)(=O)C1CN(C(=O)O[C@@H]2CCC[C@]3(C2)OOC2(O3)C3CC4CC(C3)CC2C4)C1 (stereo partly drawn) | 526 | 66.7 (≈ 29.5 µg/mL) | – | – | – | – | – |
| NC1(CNC(=O)O[C@@H]2CCC[C@]3(C2)OOC2(O3)C3CC4CC(C3)CC2C4)CCC1 (stereo partly drawn) | 37.4 | 142 (≈ 57.7 µg/mL) | 13 | – | – | Non-Toxic | – |
| NC1(CNC(=O)O[C@@H]2CCC[C@]3(C2)OOC2(O3)C3CC4CC(C3)CC2C4)CCCC1 (stereo partly drawn) | 29.9 | 162 (≈ 68.1 µg/mL) | 11 | – | – | Non-Toxic | – |
| NCC1CCN(C(=O)O[C@H]2CCC[C@@]3(C2)OOC2(O3)C3CC4CC(C3)CC2C4)CC1 (stereo partly drawn) | 69.6 | 112 (≈ 47.1 µg/mL) | – | – | – | – | – |
| O=C(NCC1(O)COC1)O[C@H]1CCC[C@@]2(C1)OOC1(O2)C2CC3CC(C2)CC1C3 (stereo partly drawn) | 333 | 112 (≈ 45.9 µg/mL) | 6 | – | – | Non-Toxic | – |
| N=S(=O)(CCNC(=O)O[C@H]1CCC[C@@]2(C1)OOC1(O2)C2CC3CC(C2)CC1C3)C1CC1 (stereo partly drawn) | 450 | 234 (≈ 106 µg/mL) | 6 | – | – | Non-Toxic | – |
| CCCC1(O)CN(C(=O)O[C@H]2CCC[C@@]3(C2)OOC2(O3)C3CC4CC(C3)CC2C4)C1 (stereo partly drawn) | 683 | 18.2 (≈ 7.67 µg/mL) | – | – | – | – | – |
| CC(C)(CN)CNC(=O)O[C@@H]1CCC[C@]2(C1)OOC1(O2)C2CC3CC(C2)CC1C3 (stereo partly drawn) | – | – | – | – | – | – | 14.3 |
| N[C@H]1CC[C@H](NC(=O)O[C@H]2CCC[C@@]3(C2)OOC2(O3)C3CC4CC(C3)CC2C4)CC1 (stereo partly drawn) | 28.2 | – | – | – | – | – | – |
| N[C@@H]1CCCN(C(=O)O[C@@H]2CCC[C@]3(C2)OOC2(O3)C3CC4CC(C3)CC2C4)C1 (stereo partly drawn) | 43.7 | 74.9 (≈ 30.4 µg/mL) | 12 | – | – | Non-Toxic | – |
| CS(=O)(=O)C1CN(C(=O)O[C@H]2CCC[C@@]3(C2)OOC2(O3)C3CC4CC(C3)CC2C4)C1 (stereo partly drawn) | 851 | 81.1 (≈ 35.8 µg/mL) | – | – | – | – | – |
| CS(=N)(=O)CCNC(=O)O[C@@H]1CCC[C@]2(C1)OOC1(O2)C2CC3CC(C2)CC1C3 (stereo partly drawn) | 243 | 128 (≈ 54.9 µg/mL) | – | – | – | – | – |
| N=S(=O)(CCNC(=O)O[C@@H]1CCC[C@]2(C1)OOC1(O2)C2CC3CC(C2)CC1C3)C1CC1 (stereo partly drawn) | 435 | 79.3 (≈ 36 µg/mL) | – | – | – | – | – |
| CCC1(O)CN(C(=O)O[C@H]2CCC[C@@]3(C2)OOC2(O3)C3CC4CC(C3)CC2C4)C1 (stereo partly drawn) | 638 | 41.5 (≈ 16.9 µg/mL) | – | – | – | – | – |

| Structure (SMILES) | microsomal intrinsic clearance [1] [µL/min/mg] | solubility kinetic [2] [µM] | Survival (Plasmodium berghei [3]) [days] | Activity [4] | Survival (Plasmodium berghei [5]) [days] | Activity [6] | microsomal CLint [1] [µL/min/mg] |
| --- | --- | --- | --- | --- | --- | --- | --- |
| O=C(O[C@H]1CCC[C@@]2(C1)OOC1(O2)C2CC3CC(C2)CC1C3)N1CC(O)(C(F)(F)F)C1 (stereo partly drawn) | 211 | 10.8 (≈ 4.83 µg/mL) | – | – | – | – | – |
| CC(C)(CN)CNC(=O)O[C@H]1CCC[C@@]2(C1)OOC1(O2)C2CC3CC(C2)CC1C3 (stereo partly drawn) | – | 164 (≈ 67 µg/mL) | – | – | – | – | 21.4 |
| CN1CCN(C(=O)O[C@H]2CCC[C@@]3(C2)OOC2(O3)C3CC4CC(C3)CC2C4)CC1 (stereo partly drawn) | – | 109 (≈ 44.3 µg/mL) | – | – | – | – | – |
| C[S+]([O-])C1CN(C(=O)O[C@@H]2CCC[C@]3(C2)OOC2(O3)C3CC4CC(C3)CC2C4)C1 (stereo partly drawn) | 516 | 138 (≈ 58.7 µg/mL) | – | – | – | – | – |
| NC1(CNC(=O)O[C@H]2CCC[C@@]3(C2)OOC2(O3)C3CC4CC(C3)CC2C4)CC1 (stereo partly drawn) | 37.4 | 143 (≈ 56.1 µg/mL) | 11 | Non-Toxic | 11 | Non-Toxic | – |
| CCCC1(O)CN(C(=O)O[C@@H]2CCC[C@]3(C2)OOC2(O3)C3CC4CC(C3)CC2C4)C1 (stereo partly drawn) | 579 | 16.1 (≈ 6.79 µg/mL) | – | – | – | – | – |
| CC1(O)CN(C(=O)O[C@H]2CCC[C@@]3(C2)OOC2(O3)C3CC4CC(C3)CC2C4)C1 (stereo partly drawn) | – | 137 (≈ 53.9 µg/mL) | 4 | – | – | Non-Toxic | – |
| NC1CCN(C(=O)O[C@H]2CCC[C@@]3(C2)OOC2(O3)C3CC4CC(C3)CC2C4)CC1 (stereo partly drawn) | – | 118 (≈ 48 µg/mL) | 11 | Non-Toxic | 9 | Non-Toxic | 11.8 |
| CS(=N)(=O)C1CN(C(=O)O[C@@H]2CCC[C@]3(C2)OOC2(O3)C3CC4CC(C3)CC2C4)C1 (stereo partly drawn) | 234 | 268 (≈ 118 µg/mL) | – | – | – | – | – |
| O=C(O[C@H]1CCC[C@@]2(C1)OOC1(O2)C2CC3CC(C2)CC1C3)N1CCNCC1 (stereo partly drawn) | 120 | 167 (≈ 65.5 µg/mL) | – | – | – | – | – |
| O=C(O[C@@H]1CCC[C@]2(C1)OOC1(O2)C2CC3CC(C2)CC1C3)N1CCNCC1 (stereo partly drawn) | – | 144 (≈ 56.5 µg/mL) | – | – | – | – | 39.4 |
| O=C(O[C@@H]1CCC[C@]2(C1)OOC1(O2)C2CC3CC(C2)CC1C3)N1CC(O)(C(F)(F)F)C1 (stereo partly drawn) | 234 | 24.8 (≈ 11.1 µg/mL) | 9 | – | – | Non-Toxic | – |
| NCCC1CCN(C(=O)O[C@H]2CCC[C@@]3(C2)OOC2(O3)C3CC4CC(C3)CC2C4)CC1 (stereo partly drawn) | 92.7 | 117 (≈ 50.8 µg/mL) | – | – | – | – | – |
| CC1(O)CN(C(=O)O[C@@H]2CCC[C@]3(C2)OOC2(O3)C3CC4CC(C3)CC2C4)C1 (stereo partly drawn) | – | 71.4 (≈ 28.1 µg/mL) | 7 | – | – | Non-Toxic | – |
| CC(C)C1(O)CN(C(=O)O[C@@H]2CCC[C@]3(C2)OOC2(O3)C3CC4CC(C3)CC2C4)C1 (stereo partly drawn) | 392 | 15.9 (≈ 6.7 µg/mL) | – | – | – | – | – |
| NC1(CNC(=O)O[C@H]2CCC[C@@]3(C2)OOC2(O3)C3CC4CC(C3)CC2C4)CCCC1 (stereo partly drawn) | 25.3 | 13.4 (≈ 5.64 µg/mL) | 14 | – | – | Non-Toxic | – |
| NC1(CNC(=O)O[C@H]2CCC[C@@]3(C2)OOC2(O3)C3CC4CC(C3)CC2C4)COC1 (stereo partly drawn) | 135 | 87.7 (≈ 35.8 µg/mL) | 9 | – | – | Non-Toxic | – |
| CS(=N)(=O)CCNC(=O)O[C@H]1CCC[C@@]2(C1)OOC1(O2)C2CC3CC(C2)CC1C3 (stereo partly drawn) | 319 | 129 (≈ 55.3 µg/mL) | – | – | – | – | – |
| O=C(NCC1(O)COC1)O[C@@H]1CCC[C@]2(C1)OOC1(O2)C2CC3CC(C2)CC1C3 (stereo partly drawn) | 76.2 | – | 6 | – | – | Non-Toxic | – |
| N[C@@H]1CCCN(C(=O)O[C@H]2CCC[C@@]3(C2)OOC2(O3)C3CC4CC(C3)CC2C4)C1 (stereo partly drawn) | 52.7 | 129 (≈ 52.4 µg/mL) | – | – | – | – | – |
